4 molecules from ChEMBL document CHEMBL1649230, “Aryl rhodanines specifically inhibit staphylococcal and enterococcal biofilm formation” (Antimicrob Agents Chemother, 2009) can be followed below.

The source made the active and inactive calls. The calls are words filed in the database; no cut-off is given here.

Assay [1] concerns Enterococcus faecalis. Briefly: Antimicrobial activity against vancomycin-resistant Enterococcus faecalis isolate F177 assessed as inhibition of bacterial biofilm after 18 hrs by broth microdilution method. Format: functional. An outline of the steps: (§1)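 Biofilm MBIC on tissue culture-treated polystyrene 96-well plates. Twofold dilutions, 0.2 to 100 μM final, with 2% DMSO final. Inoculum was an overnight culture diluted 1:100 (~5 × 10^6 cells/well) in 0.5× TSB plus 1% glucose, grown 18 h at 37°C. Wells washed, heat-fixed 60°C 60 min, stained with 0.06% crystal violet, OD600 read. MBIC is the lowest concentration giving ≥80% inhibition versus untreated; geometric mean of ≥3 experiments.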
Background: Dilution methods test growth across graded concentrations, often in twofold steps.

Assay [2] concerns Staphylococcus aureus. Put plainly: Antimicrobial activity against community acquired methicillin-resistant Staphylococcus aureus isolate 24102 assessed as inhibition of bacterial biofilm after 18 hrs by broth microdilution method. Format: functional. A digest of the protocol:
as §1

The subject of assay [3] is Staphylococcus aureus. Put plainly: Antimicrobial activity against Staphylococcus aureus ATCC 35556 assessed as inhibition of primary adhesion of bacterial biofilm to polystyrene surface under static condition at 0.5 times MBIC after 30 mins by fluorescence emission using BaclLight Live Dead stain. Format: functional, organism-based. An outline of the steps:
(§2)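 Mid-log S. aureus ATCC 35556 (OD600 0.5) grown in TSB at 37°C, washed, resuspended in PBS. Compound added (0× to 8× MBIC, 2% DMSO). Suspension placed on tissue culture-treated polystyrene or PVC 96-well plates (eight wells per level) or silicone disks in 24-well plates (three wells). Incubated 30 min at 37°C, then washed. BacLight Live/Dead fluorescence read (ex 485, em 530 nm). Result given as fraction adherent versus untreated.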

Assay [4] has as its system Staphylococcus aureus. Put plainly: Antimicrobial activity against Staphylococcus aureus ATCC 35556 assessed as inhibition of primary adhesion of bacterial biofilm to PVC surface under static condition at 4 times MBIC after 30 mins by fluorescence emission using BaclLight Live Dead stain. Format: functional, organism-based. A digest of the protocol: as §2
In assay [5] the test system is Staphylococcus aureus. Put plainly: Antimicrobial activity against Staphylococcus aureus ATCC 35556 assessed as inhibition of primary adhesion of bacterial biofilm to silicone disk under static condition at MBIC after 30 mins by fluorescence emission using BaclLight Live Dead stain. In kind it is functional, organism-based. An outline of the steps:
as §2

Assay [6] deals with Staphylococcus aureus. Put plainly: Antimicrobial activity against Staphylococcus aureus ATCC 35556 assessed as inhibition of primary adhesion of bacterial biofilm to polystyrene surface under static condition pretreated with compound MBIC for 30 mins measured after 30 mins by fluorescence emission using BaclLight Live Dead stain. Format: functional. An outline of the steps:
(§3)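 PBS suspension of mid-log S. aureus ATCC 35556 exposed to compound in tubes for 30 min at 37°C. Cells centrifuged to remove free compound and resuspended in PBS at the original density. They were then placed on tissue culture-treated polystyrene for 30 min at 37°C. Wells washed, BacLight Live/Dead fluorescence read (ex 485, em 530 nm). Fraction adherent calculated versus untreated.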

Assay [7] has as its system Staphylococcus aureus. Briefly: Antimicrobial activity against Staphylococcus aureus ATCC 35556 assessed as inhibition of primary adhesion of bacterial biofilm to polystyrene surface under static condition pretreated with 4 times compound MBIC for 30 mins measured after 30 mins by fluorescence emission using BaclLight Live Dead stain. In kind it is functional. An outline of the steps:
as §3

The subject of assay [8] is Staphylococcus aureus. Briefly: Antimicrobial activity against Staphylococcus aureus ATCC 35556 assessed as effect on protein synthesis at 15 ug/ml. Format: functional, organism-based.
Assay [9] has as its system Enterococcus faecalis. Put plainly: Antimicrobial activity against vancomycin-resistant Enterococcus faecalis isolate F177 on medical grade silicone disk assessed as inhibition of bacterial biofilm after 18 hrs by broth microdilution method. In kind it is functional. A digest of the protocol: (§4)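 Medical-grade silicone disks glued to 24-well plate bottoms. Compound added to a 1:100 overnight-culture inoculum (0.5× TSB, 1% glucose) at 2% DMSO final; ≥3 wells each, ~18 h at 37°C. Washed with water, heat-fixed 60°C 60 min, stained with 0.06% crystal violet, eluted with 30% acetic acid, OD600 read. Repeated ≥3 times.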

The test system of assay [10] is Staphylococcus aureus. Briefly: Antimicrobial activity against community acquired methicillin-resistant Staphylococcus aureus isolate 33548 assessed as inhibition of bacterial biofilm after 18 hrs by broth microdilution method. In kind it is functional. A digest of the protocol: as §1
The subject of assay [11] is Enterococcus faecalis. Put plainly: Antimicrobial activity against vancomycin-resistant Enterococcus faecalis isolate F217 assessed as inhibition of bacterial biofilm after 18 hrs by broth microdilution method. Format: functional. A digest of the protocol:
as §1

Assay [12] has as its system Enterococcus faecalis. Briefly: Antimicrobial activity against vancomycin-resistant Enterococcus faecalis isolate F217 on medical grade silicone disk assessed as inhibition of bacterial biofilm after 18 hrs by broth microdilution method. In kind it is functional. A digest of the protocol:
as §4

The test system of assay [13] is Enterococcus faecalis. Briefly: Antimicrobial activity against vancomycin-resistant Enterococcus faecalis isolate F317 on medical grade silicone disk assessed as inhibition of bacterial biofilm after 18 hrs by broth microdilution method. Format: functional. A digest of the protocol:
as §4

The test system of assay [14] is Staphylococcus aureus. Briefly: Antimicrobial activity against community acquired methicillin-resistant Staphylococcus aureus isolate 43349 assessed as inhibition of bacterial biofilm after 18 hrs by broth microdilution method. Format: functional. A digest of the protocol: as §1
Assay [15] deals with Staphylococcus epidermidis. Briefly: Antimicrobial activity against methicillin-resistant Staphylococcus epidermidis GTC 18972 assessed as inhibition of bacterial biofilm after 18 hrs by broth microdilution method. In kind it is functional. An outline of the steps:
as §1

The test system of assay [16] is Staphylococcus aureus. Briefly: Antimicrobial activity against Staphylococcus aureus ATCC 35556 on medical grade silicone disk assessed as inhibition of bacterial biofilm after 18 hrs by broth microdilution method. Format: functional, organism-based.
Assay [17] relates to Staphylococcus epidermidis. Put plainly: Antimicrobial activity against Staphylococcus epidermidis ATCC 35984 on medical grade silicone disk assessed as inhibition of bacterial biofilm after 18 hrs by broth microdilution method. Format: functional. A digest of the protocol: as §4
Assay [18] concerns Staphylococcus aureus. Briefly: Antimicrobial activity against Staphylococcus aureus ATCC 35556 assessed as inhibition of planktonic cell growth at 8 times MBIC. Format: functional, organism-based.
Assay [19] concerns Staphylococcus aureus. Briefly: Antimicrobial activity against Staphylococcus aureus ATCC 35556 assessed as inhibition of bacterial biofilm formation at 4 times MBIC measured after 4 hrs. Format: functional, organism-based.
Assay [20] concerns Staphylococcus aureus. Briefly: Antimicrobial activity against Staphylococcus aureus ATCC 35556 assessed as inhibition of primary adhesion of bacterial biofilm to silicone disk surface under shaking condition at 4 times MBIC after 30 mins by fluorescence emission using BaclLight Live Dead stain. In kind it is functional, organism-based.
Assay [21] relates to Staphylococcus aureus. Briefly: Inhibition of […] of Staphylococcus aureus ATCC 35556 assessed as level of beta-galactosidase activity at 8 times MBIC by Miller assay. In kind it is functional, organism-based. A digest of the protocol: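 Stationary-phase autolysis used ATCC 35556 carrying pAJ22, inoculated 1:100 from overnight culture into TSB with 6 μg chloramphenicol/ml and varying compound. Cultures were shaken at 250 rpm, 37°C, for 96 h, sampling OD600 and cell-free supernatants over time. Released β-galactosidase in supernatants was assayed with o-nitrophenyl-β-d-galactopyranoside and reported in Miller units.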

The subject of assay [22] is Staphylococcus aureus. Put plainly: Effect on PNAG synthesis in Staphylococcus aureus ATCC 35556 by dot blot Western analysis. Format: functional, organism-based. An outline of the steps: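 PNAG extracts were made from S. aureus ATCC 35556 grown with compound at 0× to 8× MBIC. Extracts were serially diluted 1:4, spotted onto nitrocellulose and probed with WGA-HRP, detected by chemiluminescent substrate on film. A PNAG-defective Δica::Tc strain extract served as the specificity control.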

Assay [23] relates to Staphylococcus aureus. Put plainly: Antimicrobial activity against Staphylococcus aureus ATCC 35556 assessed as inhibition of primary adhesion of bacterial biofilm to silicone disk at MBIC after 30 mins by fluorescence emission using BaclLight Live Dead stain.
The test system of assay [24] is Staphylococcus aureus. Briefly: Antimicrobial activity against community acquired methicillin-resistant Staphylococcus aureus isolate 27687 assessed as inhibition of bacterial biofilm after 18 hrs by broth microdilution method. In kind it is functional. An outline of the steps: as §1
Assay [25] concerns Enterococcus faecalis. Briefly: Antimicrobial activity against Enterococcus faecalis ATCC 51299 on medical grade silicone disk assessed as inhibition of bacterial biofilm after 18 hrs by broth microdilution method. In kind it is functional.

In the case of `CCOc1cc(/C=C2\SC(=S)N(c3cccnc3)C2=O)ccc1O`, the MBIC in the assay with Enterococcus faecalis [1] and in the assay with Staphylococcus aureus [2] was 19.8 µM throughout. Moreover, the inhibition entry in the assay with Staphylococcus aureus [3], in the assay on Staphylococcus aureus [4] and in the assay on Staphylococcus aureus [5] was “Active” each time. In addition, the “inhibition (INH)” value with Staphylococcus aureus [6] and with Staphylococcus aureus [7] was “>=80%” throughout. Also, in the assay with Staphylococcus aureus [8], the inhibition entry was “inactive”.

For the molecule `CCOc1cc(/C=C2\SC(=S)N(c3cccc(F)c3)C2=O)ccc1O`, the MBIC90 entry with Enterococcus faecalis [9], in the assay on Enterococcus faecalis [12] and in the assay with Enterococcus faecalis [13] was “>=100 uM” in each case. Moreover, the MBIC is 35.4 µM in the assay with Staphylococcus aureus [10] and 29.7 µM in the assay with Enterococcus faecalis [11].

Turning to `CCOc1cc(/C=C2\SC(=S)N(c3ccc(F)cc3)C2=O)ccc1O`, the MBIC90 entry with Enterococcus faecalis [9] is “>=100 uM”; in assay [17], 42 µM; in the assay on Enterococcus faecalis [12], “>=100 uM”; with Enterococcus faecalis [13], “>=100 uM”. For the same molecule, the MBIC was 35.4 µM in the assay on Staphylococcus aureus [14], 21 µM in [15] and 12.5 µM with Enterococcus faecalis [11]. Also, the Activity result in the assay on Staphylococcus aureus [16] was “Dose-dependent effect”. The inhibition result with Staphylococcus aureus [18], in the assay on Staphylococcus aureus [21], in the assay with Staphylococcus aureus [22] and with Staphylococcus aureus [8] was “inactive” each time. Also, the inhibition result in the assay with Staphylococcus aureus [19], in the assay with Staphylococcus aureus [3], with Staphylococcus aureus [4], in the assay on Staphylococcus aureus [5], in the assay on Staphylococcus aureus [20] and in the assay with Staphylococcus aureus [23] was “Active” in each case. Besides, the “inhibition (INH)” value in the assay with Staphylococcus aureus [6] and in the assay on Staphylococcus aureus [7] was “>=80%” each time.

Take `C=CCOc1cc(/C=C2\SC(=S)N(c3ccc(F)cc3)C2=O)ccc1O`: the MBIC in the assay with Staphylococcus aureus [24] stood at 50 µM; in the assay on Staphylococcus aureus [2], 100 µM; in the assay on Staphylococcus aureus [10], 31.5 µM. Moreover, the MBIC90 in the assay with Enterococcus faecalis [25] turned out to be 100 µM.
